Laboratory results taken from ChEMBL document CHEMBL2086264.
Values after ≈ are worked out from the molar mass of the structure shown. Active and inactive are the calls of the source. The calls are words filed in the database; no cut-off is given here.

Columns and labels:
[1] = Inhibition of Staphylococcus aureus PlsY expressed in Escherichia coli FB23281 using [U-14C]glycerol-PO4 as substrate after 20 mins by scintillation counting
How it was run: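 Membranes from E. coli FB23281 (ΔplsY) expressing S. aureus PlsY (SA1187), 4 µg per reaction. pH 7.4 buffer of 100 mM Tris–HCl, 150 mM NaCl, 1 mg/mL BSA and 5 mM Na3VO4, with 100 µM [U-14C]glycerol-PO4. Started with 16:0-PO4 (final 100 µM), 20 min at 37°C. Spotted on filter discs, washed in graded ice-cold TCA, scintillation counted.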

Bacillus anthracis [2] = assay: Antibacterial activity against Bacillus anthracis after overnight incubation by microbroth dilution assay; format: functional
Bacillus anthracis [3] = assay: Inhibition of DNA synthesis in Bacillus anthracis sterne assessed as Inhibition of [3H]thymidine incorporation into DNA incubated for 15 mins prior to [3H]thymidine addition measured after 30 mins by scintillation counting; format: functional, organism-based
Bacillus anthracis [4] = assay: Inhibition of RNA synthesis in Bacillus anthracis sterne assessed as Inhibition of [3H]uracil incorporation into RNA incubated for 15 mins prior to [3H]uracil addition measured after 30 mins by scintillation counting; format: functional, organism-based
Enterococcus faecalis = assay: Antibacterial activity against Enterococcus faecalis ATCC 33186 after overnight incubation by microbroth dilution assay; format: functional
How it was run: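 CLSI microbroth dilution in Mueller-Hinton broth; compounds dissolved in DMSO, twofold serial dilutions giving final 200–0.0125 µg/mL. Inoculum from single colony grown at 37°C to mid-log (OD600 0.5), diluted to final OD600 0.0005 (~10^5 CFU/mL). Incubated overnight at 37°C; MIC = lowest concentration inhibiting 90% of visible growth.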

Staphylococcus aureus = assay: Antibacterial activity against Staphylococcus aureus ATCC 29213 after overnight incubation by microbroth dilution assay; format: functional
How it was run: (§1)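 CLSI M7A7 microbroth dilution in Mueller-Hinton broth; S. pneumoniae broth given 5% lysed horse blood. DMSO stocks of 10 mg/mL; twofold dilutions to final 200–0.0125 µg/mL. Mid-log inoculum (OD600 0.5) diluted to final OD600 0.0005 (~10^5 CFU/mL). Overnight at 37°C; MIC is the lowest concentration inhibiting 90% of visible growth.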

Bacillus subtilis = assay: Antibacterial activity against Bacillus subtilis ATCC 23857 after overnight incubation by microbroth dilution assay; format: functional; how it was run: as §1
Streptococcus pneumoniae = assay: Antibacterial activity against Streptococcus pneumoniae R6 after overnight incubation by microbroth dilution assay; format: functional; how it was run: as §1
Bacillus anthracis [5] = assay: Inhibition of protein synthesis in Bacillus anthracis sterne assessed as Inhibition of [3H]amino acid incorporation into protein incubated for 15 mins prior to [3H]amino acid addition measured after 30 mins by scintillation counting; format: functional, organism-based

| Structure (SMILES) | IC50 [1] [µM] | MIC90 (Bacillus anthracis [2]) [µg/mL] | inhibition (Bacillus anthracis [3]) | inhibition (Bacillus anthracis [4]) | MIC90 (Enterococcus faecalis) [µg/mL] | MIC90 (Staphylococcus aureus) [µg/mL] | MIC90 (Bacillus subtilis) [µg/mL] | MIC90 (Streptococcus pneumoniae) [µg/mL] | inhibition (Bacillus anthracis [5]) |
| --- | --- | --- | --- | --- | --- | --- | --- | --- | --- |
| CCCCCCCCCCCCCCCC(=O)NS(=O)(=O)OC1CCOC1 (stereo not given) | 45 | 1.56 (≈ 3.85 µM) | Active | Active | > 200 | 25 (≈ 61.6 µM) | > 200 | > 200 | Active |
| CCCCCCCCCCCCCCCC(=O)NS(=O)(=O)OC1CCN(C(=O)OC(C)(C)C)CC1 | 15 | 3.13 (≈ 6.03 µM) | Active | Active | > 200 | > 200 | > 200 | > 200 | Active |
| CCCCCCCCCCCCCCCC(=O)NS(=O)(=O)OC [METHYL PALMITOYLSULFAMATE] | 80 | > 100 | Active | Active | > 200 | > 200 | > 200 | > 200 | Active |
| CCCCCCCCCCCCCCCC(=O)NS(=O)(=O)Oc1ccc2c(c1)OCO2 | 12 | > 100 | Active | Active | > 200 | 100 (≈ 219 µM) | > 200 | 3.13 (≈ 6.87 µM) | Active |
| CCCCCCCCCCCCCCCC(=O)NS(=O)(=O)Oc1ccc2ncccc2c1 | 9 | 3.13 (≈ 6.77 µM) | Active | Active | 200 (≈ 432 µM) | > 200 | 200 (≈ 432 µM) | 1.56 (≈ 3.37 µM) | Active |
| CCCCCCCCCCCCCCCC(=O)NS(=O)(=O)Oc1ccc(CCN)cc1 | > 100 | > 100 | Active | Active | > 200 | > 200 | > 200 | > 200 | Active |
| O=C(CCCCCc1ccccc1)NS(=O)(=O)Oc1ccccc1 | 100 | 100 (≈ 288 µM) | Active | Active | 50 (≈ 144 µM) | 100 (≈ 288 µM) | > 200 | 50 (≈ 144 µM) | Active |
| CCCCCCCCCCCCCCCC(=O)NS(=O)(=O)Oc1ccccc1 [PHENYL PALMITOYLSULFAMATE] | 8 | 3.13 (≈ 7.6 µM) | Active | Active | 50 (≈ 121 µM) | > 200 | 50 (≈ 121 µM) | > 200 | Active |
| CCCCCCCCCCCCCCCC(=O)NS(=O)(=O)Oc1ccc(-c2ccc([N+](=O)[O-])cc2)cc1 | 11 | 1.56 (≈ 2.93 µM) | Active | Active | > 200 | 100 (≈ 188 µM) | > 200 | 0.78 (≈ 1.46 µM) | Active |
| O=C(CCCCCCc1ccccc1)NS(=O)(=O)Oc1ccccc1 | 76 | 12.5 (≈ 34.6 µM) | Active | Active | 100 (≈ 277 µM) | 50 (≈ 138 µM) | > 200 | 50 (≈ 138 µM) | Active |
| CCCCCCCCCCCCCCCC(=O)NS(=O)(=O)Oc1ccc(CC(=O)OC)cc1 | 11 | 3.13 (≈ 6.47 µM) | Active | Active | > 200 | 25 (≈ 51.7 µM) | > 200 | 0.78 (≈ 1.61 µM) | Active |
| CCCCCCCCCCCCCCCC(=O)NS(=O)(=O)OC1CCOCC1 | 30 | 3.13 (≈ 7.46 µM) | Active | Active | > 200 | > 200 | > 200 | > 200 | Active |
| CCCCCCCCCCCCCCCC(=O)NS(=O)(=O)Oc1ccc(Cl)cc1 | 6 | 6.25 (≈ 14 µM) | Active | Active | > 200 | > 200 | > 200 | 100 (≈ 224 µM) | Active |
| CCCCCCCCCCCCCC(=O)NS(=O)(=O)Oc1ccc(OC)cc1 | 6 | 0.78 (≈ 1.89 µM) | Active | Active | 6.25 (≈ 15.1 µM) | > 200 | > 200 | > 200 | Active |
| CCCCCCCCCCCCCCCC(=O)NS(=O)(=O)OC1CCNCC1 | > 100 | > 100 | Active | Active | > 200 | > 200 | > 200 | > 200 | Active |
| O=C(/C=C/c1ccc(-c2ccccc2)cc1)NS(=O)(=O)Oc1ccccc1 | > 100 | 100 (≈ 264 µM) | Active | Active | 50 (≈ 132 µM) | 25 (≈ 65.9 µM) | > 200 | 100 (≈ 264 µM) | Active |
| C=CCCCCCCCCC(=O)NS(=O)(=O)Oc1ccc(OC)cc1 | 27 | 12.5 (≈ 33.8 µM) | Active | Active | 1.6 (≈ 4.33 µM) | 12.5 (≈ 33.8 µM) | 6.25 (≈ 16.9 µM) | 200 (≈ 541 µM) | Active |
| CCCCCCCCCCCCCCCC(=O)NS(=O)(=O)Oc1ccc(Cl)c(Cl)c1 | 9 | 12.5 (≈ 26 µM) | Active | Active | 100 (≈ 208 µM) | > 200 | 100 (≈ 208 µM) | > 200 | Active |
| CCCCCCCCCCCCCCCC(=O)NS(=O)(=O)Oc1ccc(C(=O)OCC)cc1 | 10 | 3.13 (≈ 6.47 µM) | Active | Active | > 200 | 6.25 (≈ 12.9 µM) | > 200 | 1.56 (≈ 3.23 µM) | Active |
| CCCCCCCCCCCCCCCC(=O)NS(=O)(=O)Oc1cccc(Cl)c1 | 14 | 3.13 (≈ 7.02 µM) | Active | Active | 100 (≈ 224 µM) | > 200 | 100 (≈ 224 µM) | > 200 | Active |
